Hits are enriched below; roughly 11% of the tested compounds scored in any of these assays.
S1P1 ag pot – agonists and agonism potentiators of human S1P1 receptor; P21453; S1P1 CRE-bla cells, forskolin, beta-lactamase FRET, potentiator mode; S1P1 agonist co-added at EC20, 2 nM; 100% = saturating reference agonist, 0% = basal; activation, % at 9.5 µM; 56,000 tested, 0.57% active; AID 449;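 active = activation above a cutoff set at the mean activation of all tested compounds plus 3 SD, cut at about 54% in these data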;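 also: forskolin at 4 µM as EC80 and the EC20 agonist is SEW2871; 100% = SEW2871 at its EC100 plus forskolin at EC80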
M1 agonist – M1 muscarinic receptor agonism; 64,000 tested, 3% active; B-score at 10 µM; CHO-M1 cells, Fluo-4 calcium fluorescence, agonist mode; stronger effect = higher value;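 active = fluorescence rise, raw or as B-score row- and column-corrected plate score, outside the 99.7% band of its plate's samples, either direction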
S1P3 agonist – activates the human S1P3 receptor; activation, % at 4.5 µM; 60,000 tested, 0.1% active; S1P3 NFAT-BLA reporter cells, agonism, FRET ratio; relative to 1 µM S1P, basal subtracted;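 active = activation above the screen-wide mean plus 3 SD, cut at about 4.5% in these data, passing the limit was not always enough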
Target sequence (Q99500 whole entry, looked up): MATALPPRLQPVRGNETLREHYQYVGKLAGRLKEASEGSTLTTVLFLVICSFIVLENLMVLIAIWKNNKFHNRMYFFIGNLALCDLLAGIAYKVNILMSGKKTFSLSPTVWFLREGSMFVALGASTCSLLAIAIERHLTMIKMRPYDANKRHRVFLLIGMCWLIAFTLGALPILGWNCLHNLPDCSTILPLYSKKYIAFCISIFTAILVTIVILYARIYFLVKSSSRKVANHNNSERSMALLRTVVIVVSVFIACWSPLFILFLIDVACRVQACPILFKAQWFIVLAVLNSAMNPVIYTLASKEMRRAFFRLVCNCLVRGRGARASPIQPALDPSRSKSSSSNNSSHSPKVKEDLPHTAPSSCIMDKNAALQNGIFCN
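Measure – % activation relative to 1 µM S1P (100%), per plate · System – stable CHO line with human S1P3, Gα16, NFAT-BLA reporter · Timing – cells plated overnight, compound 4 h 37 °C, substrate 2 h RT · Technique – fluorescent BLA substrate, ex 405 nm, em 460/535 nm ratio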
D1 allo mod – allosteric modulators of human D1 dopamine receptor; P21728; HEK293 D1, CRE-luciferase, dopamine EC30 potentiation; actives deviate in either direction; B-score at 10 µM; 58,000 tested, 5.9% active; AID 641;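 active = luminescence count or its row- and column-corrected plate score outside the 99.7% band of the plate's sample wells, on either side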
M1 antagonist – antagonists of rat M1 muscarinic receptor; CHO-M1 cells, Fluo-4 calcium, ACh EC80 antagonist mode; stronger effect = lower value; B-score at 10 µM; 64,000 tested, 3.4% active; AID 628;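 active = calcium fluorescence response, raw or row-and-column corrected B-score, differing from the plate sample mean either way at a set confidence level, mostly lower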
M1 ag confirm – rat M1 muscarinic agonism, confirmation; fluorescence change (max-min) at 10 µM; 1,700 tested, 19% active; CHO-M1 cells, Fluo-4 calcium fluorescence, agonist mode; actives lie on both sides; shares compounds with M1 agonist;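 active = fluorescence change differs from the solvent-only DMSO control mean at a set confidence level in both duplicate runs; inconclusive = differs from solvent-only control mean in just one of two runs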;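 also: an EC20 dose of acetylcholine follows compound addition during the same imaging run; raw fluorescence intensity difference in instrument units with no normalization to controls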
M4 agonist ctr – activates rat M4 receptor in counter-screen for M1 agonists; shares compounds with M1 agonist; CHO M4/Gqi5 cells, Fluo-4 calcium fluorescence, agonist mode; actives lie on both sides; fluorescence change (max-min) at 10 µM; 1,700 tested, 9% active; AID 1741;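 active = fluorescence change differing from the plate's solvent-only control wells at 99.7% confidence in both duplicates, whether higher or lower; inconclusive = differs from solvent controls in only one of two duplicates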
An asterisk follows results filed as active; ? = inconclusive; · = not tested or not shown.

SMILES	S1P1 ag pot	M1 agonist	S1P3 agonist	D1 allo mod	M1 antagonist	M1 ag confirm	M4 agonist ctr
O=C(C1CCCN(S(=O)(=O)c2cccc3cccnc23)C1)N1CCc2ccccc21 (centres undefined)	-25	3.1*	0	1.8	-0.14	?	-49
COc1ccc(CN(C(=O)c2ccco2)c2ccc(Br)cc2)cc1OC	-22	0.55	-1	-0.31	0.39	·	·
O=C(NCC(=O)N(Cc1ccccc1)C(C(=O)NC1CCCC1)c1ccco1)c1ccco1 (centres undefined)	6	9.4*	0	-0.84	-1.5	-12	-57
CC1Cc2ccccc2N1C(=O)c1cc2c(=O)n3ccccc3nc2n1C (centres undefined)	-57	8.4*	0	-2.1	-0.58	-6.4	-12
Clc1c(CSc2nc3ccccc3o2)nc2ccccn12	-12	21*	0	-0.61	-1.2	2.1	-23
CCOc1ccccc1N1C(=O)CC(Sc2ncccc2C(=O)O)C1=O (centres undefined)	-30	1.3	-1	-0.31	0.89	·	·
Cc1cc2c(c(=O)n1C)C(Cc1ccccc1)C(C#N)=C(N)O2 (centres undefined)	-10	0.1	-1	-0.4	-0.18	·	·
O=C(OCC(=O)N1CCN(C(=O)c2ccco2)CC1)c1cc(-c2ccc(F)cc2)nc2ccccc12	-6	11*	0	·	-1.2	82*	20
Cc1ccc2oc(=O)c3cc(C(=O)N4CCN(c5ncccn5)CC4)sc3c2c1	-16	1.3	-1	1.2	0.65	·	·
Cc1nn(CC(=O)N(C)C)c(=O)c2ccccc12	-17	4.2*	0	0.8	0.41	-5.6	-25
Cc1onc(-c2c(F)cccc2Cl)c1C(=O)OCn1nnc2ccccc2c1=O	8	0.08	-4	-1.4	-2.2	·	·
COC(=O)c1ccc2c(c1)SC1=C(CCCC1=O)N2	-35	11*	0	-0.91	0.63	55	?
Clc1cccc2sc(N3CCCCC3)nc12	-25	1.5	0	0.62	-0.72	·	·
CC(C)(C)OC(=O)N1Cc2ccccc2C[C@H]1C(=O)O	-15	-0.16	0	·	-0.26	·	·
Cc1ccc(-c2noc(CCC(=O)NCCCN3CCN(c4ccc(F)cc4)CC3)n2)cc1	-1	5.3*	-1	-5*	-2.6*	10	-29
CCN1CCc2c(sc(N)c2C#N)C1	·	12*	-1	-0.36	-1.5	15	3.3
CCCn1nnc(NC(=O)COc2ccc(C3CCCCC3)cc2)n1	-8	-0.71	-1	-1.1	-0.2	·	·
Nc1c(N2CCCC2)cc(Cl)c2nonc12	10	4.2*	0	0.026	-0.51	8.6	-43
COC(=O)c1cc(C(=O)OC)cc(N2C(=O)CN=C2Nc2nc(C)cc(C)n2)c1	-14	-0.17	-1	0.22	-0.59	·	·
Fc1ccc(NCc2cccnc2)cc1	·	1.2	·	0.56	0.17	·	·
COc1ccc(N(CC(=O)Nc2cccc(OC)c2)S(=O)(=O)c2c(C)nn(C)c2C)cc1	8	0.62	-1	·	-0.19	·	·
Cc1ccc(/C(C#N)=C\c2cn(C)c3ccccc23)cc1	-1	-2.7*	-1	1.6	-0.4	-11	-28
COc1ccc(N2CCN(C(=O)c3ccc(NS(=O)(=O)c4ccc(F)c(F)c4)cc3)CC2)cc1	·	2.3*	·	-0.03	-0.24	-8.5	-35
COC(=O)C1=CN(C)C=C(C(=O)OC)C1c1ccsc1	-43	-0.071	1	·	0.89	·	·
O=C(Nc1cccc(-c2nc3cccnc3s2)c1)c1ccco1	-11	6*	0	-2.1	-1.5	?	-50
CCN(CC(=O)NC)S(=O)(=O)c1ccc(Br)cc1	3	0.15	-1	0.12	-0.13	·	·
CC#CCCCC(=O)Nc1ccccc1C(=O)O	9	0.28	-1	-0.011	1	·	·
Cc1cc(NC(=O)CSc2cn(CCNC(=O)c3ccc(F)cc3)c3ccccc23)no1	-1	4.2*	-1	0.55	-0.44	-12	-15

Screening data: PubChem BioAssay, several laboratories
